HSF1 inhib: HSF1 inhibitors in luciferase reporter cells, primary screen, cell-based, NIH3T3, luminescence; activity change, negative = inhibition, % at 7.5 µM (by protocol); actives 0.77% (n = 300,000); NIH3T3-HGL HSE-luciferase, MG132-induced, luminescence 8 h; stronger effect = lower value;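 active means more than half of replicate wells show activity change below -50%, luminescence cut by over half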;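 further: luciferase reports HSF-1 transcriptional activity via heat shock element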
HSF1 activator: HSF-1 activators, primary screen, NIH3T3-HGL cells, MG132 stress, luminescence, single point. AID 504408, 2011. NIH3T3-HGL HSF-1 luciferase reporter, 8 h; 100% = twice DMSO control signal. activation, % at 9 µM. actives 1.7% (n = 300,000);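 active means mean replicate activation of at least 50% with a set share of replicates each reaching 50%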
NS3 helicase inh: inhibitors of HCV NS3 helicase, primary screen, biochemical, Cy5 molecular beacon fluorescence; Hepatitis C virus NS3 helicase; NS3 helicase DNA unwinding; inhibition, % at 10.9 µM; actives 0.56% (n = 290,000); AID 1800, 2009;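 active means inhibition above the mean of all tested compounds plus 3 SD, set per campaign, cut at about 35% in these data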
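System: HCV NS3 helicase fragment; control set: DMSO and thioflavine S; technique: Cy5 fluorescence at 0 and 60 min, beacon hairpin quenching; reagent: beacon DNA duplex substrate plus ATP; replicates: singlicate; schedule: 1 h reaction at 25 °C, ATP-initiated; medium: MOPS buffer pH 6.5 with MgCl2, DTT, Tween20, BSA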
Lipid droplet: inhibitors of hepatocyte lipid droplet formation, primary screen, imaging, high-throughput imaging, BODIPY stain. inhibition, % at 6.5 µM. AML12 mouse hepatocytes, oleate lipid droplets. actives 0.4% (n = 240,000);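 active means lipid droplet intensity inhibited by at least 50%, with more than 500 cells counted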
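Assay system: AML12 mouse liver cells | Compound: 6.5 µM single-point dosing | Schedule: Overnight exposure | Technique: Fluorescence imaging, 20x objective, two fields per well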
HSP90 inh: HSP90 inhibitors, primary screen, cell lysate, luminescence | inhibition, % at 5.6 µM | actives 0.91% (n = 290,000) | Heat shock protein HSP 90 (rabbit reticulocyte lysate; luciferase refolding) | Rabbit reticulocyte lysate, luciferase refolding luminescence, 3 h | AID 1789, 2009;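 active means inhibition above the screen-wide mean plus 3 SD, computed separately per campaign, cut at about 16% in these data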;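 further: inhibitors lower the luminescence because luciferase stays unfolded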
NS3 hel confirm: HCV NS3 helicase inhibitors, retest, confirmation, biochemical, Cy5 molecular beacon fluorescence, triplicate; NS3 helicase DNA unwinding; actives 31% (n = 1,600); AID 1943, 2009; shares compounds with NS3 helicase inh; inhibition, % at 10.9 µM;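 active means inhibition above the mean of all tested compounds plus 3 SD, cutoff set per campaign, cut at about 36% in these data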
DNA FID counter: compounds displacing fluorescent DNA intercalator, artefact control for HCV NS3 helicase inhibitor project, biochemical, FID fluorescence, triplicate. shares compounds with NS3 helicase inh. DNA fluorescent intercalator displacement. inhibition, % at 7.9 µM. actives 4% (n = 1,600). AID 1945, 2009; in the data active means inhibition above about 37%;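 further: higher means more displacement of ethidium bromide from the DNA hairpin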
FID counter DR: compounds displacing fluorescent intercalator from DNA, dose response, counter-screen for HCV NS3 helicase inhibitor project, biochemical, fluorescence; IC50, µM; 120 tested, under 10 active; fluorescent intercalator displacement from DNA; shares compounds with NS3 helicase inh; call rule not given here
A number is an active result; n = inactive; x = no result given. A selection: hits, their analogues and other compounds. The true share with any hit is near 3.8%.

SMILES	HSF1 inhib	HSF1 activator	NS3 helicase inh	Lipid droplet	HSP90 inh	NS3 hel confirm	DNA FID counter	others
CCOc1ccc(/C=C(\C#N)C(=O)c2c(C)[nH]c3ccccc23)cc1OC	n	n	n	n	n	x	x
Cc1ccc(Nc2nnc(SCc3nc4ccccc4c(=O)[nH]3)s2)cc1	n	n	n	x	n	x	x
CCCOC(=O)/C(=C\c1ccc([N+](=O)[O-])o1)NC(=O)c1ccccc1	n	n	38.2	n	n	n	n
O=C(CSc1ccc(-c2ccco2)nn1)NCCc1ccccc1	n	n	n	n	n	x	x
CCOC(=O)c1c(-c2ccc(C)o2)csc1NC(=O)CN1CCCCC1	n	n	n	n	n	x	x
Cc1ccc(C(=O)N/N=C/c2ccc(-c3ccc(Br)cc3[N+](=O)[O-])o2)o1	n	n	48	n	n	n	n
O=C(Cn1cc(C(=O)COc2ccccc2)c2ccccc21)NCc1ccco1	x	x	44.0	n	n	n	n
CC1=NN(c2ccccc2)C(=O)C1C=Nc1ccc(N(C)C)cc1 (centres undefined)	n	n	44	n	n	n	n
CC(=O)c1sc2nc(-c3ccco3)ccc2c1N	n	n	68	n	n	46	n
CCOC(=O)CCNC(=O)Nc1cc2nc(C)n(Cc3cccc(Cl)c3)c2nc1C	n	n	n	x	n	x	x
COC(=O)c1ccc(-n2nc(C(F)(F)F)c3c2-c2ccoc2CC3)cc1	n	n	n	n	n	x	x
O=C(O)/C(CC(=O)c1ccc(Cl)cc1)=N/Nc1ccc([N+](=O)[O-])cc1[N+](=O)[O-]	n	n	38	n	n	52	56
C/C(=N\NC(=O)CC1(C)OCCO1)c1cccs1	n	n	45.8	n	n	n	n
Cc1c(NC(=O)CN2C(=O)NC3(CCCC3)C2=O)c(=O)n(-c2ccccc2)n1C	x	x	36	n	n	n	n
O=C(N/N=C/C=C/c1ccco1)/C(=C/c1ccccc1)NC(=O)c1ccccc1	n	n	36.5	n	n	53.9	n
COc1ccccc1C(=O)CC(=O)C(=O)Nc1cccc([N+](=O)[O-])c1C	n	n	37	x	n	n	n
Cc1cccc(S(=O)(=O)NC(Cc2c[nH]c3ccccc23)C(=O)O)c1 (centres undefined)	n	n	n	n	n	x	x
O=C(O)CCn1cc(C(=O)O)c(-c2ccccc2)n1	n	n	45.0	n	n	n	n
CCn1cc(C(=O)O)c(=O)c2cnc(N3CCN(C(=S)NC(=O)c4ccc(Cl)cc4)CC3)nc21	n	n	n	n	n	x	x
FC(F)(F)c1nnc2ccc(Sc3ccccn3)nn12	n	n	n	n	n	x	x
O=C(COc1c(Br)cc(Br)c2cccnc12)N1CCCCC1	n	n	n	n	n	x	x
Cn1nc(C(F)(F)F)c(-c2cccc(C(F)(F)F)c2)c1NC(=O)c1nccnc1C(=O)O	n	n	51.1	n	n	n	n
Nc1ccc(O)c(-c2nc3ccccc3s2)c1	n	n	n	x	n	x	x
COc1ccc(NS(=O)(=O)c2ccc3nc(COc4cccc5ccccc45)[nH]c3c2)cc1	n	n	n	n	n	x	x
Cc1ccc(S(=O)(=O)Nc2ccc(Cl)cn2)cc1C	n	n	n	n	n	x	x
SMILES	HSF1 inhib	HSF1 activator	NS3 helicase inh	Lipid droplet	HSP90 inh	NS3 hel confirm	DNA FID counter	others
COc1cccc(C2/C(=C(/O)c3ccc4c(c3)CC(C)O4)C(=O)C(=O)N2c2nnc(C)s2)c1 (centres undefined)	n	n	n	n	n	x	x
COc1cccc(C(C(=O)NC(C)(C)C)N(C(=O)CCC(=O)Nc2cc(C)on2)C(C)(C)C)c1OC (centres undefined)	n	n	n	n	n	x	x
Cc1cccc(OCC(=O)Nc2cc(NC(=O)COc3cccc(C)c3)cc(C(=O)O)c2)c1	n	n	41	n	n	63	n
O=C(c1cc2c(s1)CCCC2)N1CCN(Cc2ccc3c(c2)OCO3)CC1	n	n	n	x	n	x	x
Nc1c(C(=O)Nc2ccc(F)cc2)sc2nc(-c3ccco3)ccc12	n	n	41	x	n	n	n
CCOc1cc(CNc2ccc(N(C)C)cc2)cc(Br)c1OCC(=O)NC(C)(C)C	n	n	53	n	n	n	n
Cc1ccc(C2CC(=O)N3CN(c4ccc(Br)cc4)CSC3=C2C#N)o1 (centres undefined)	n	n	37	x	n	72	n	FID counter DR=n
COc1ccc(-c2ccc(CCC(=O)O)n2-c2ccccc2O)cc1	n	n	45	n	n	n	n
O=C(NN1C(=O)/C(=C/C=C/c2ccco2)SC1=S)c1ccncc1	n	n	40	n	n	78	n
COc1ccc(-c2noc(=O)n2CC(=O)N2CCC(Cc3ccccc3)CC2)cc1	n	n	n	n	n	x	x
CCOC(=O)CC(=O)c1[nH]c(C)c(C(=O)OCC)c1C	n	n	n	n	n	x	x
Cc1cc(C(=O)CSc2nn3c(=O)c(C(C)(C)C)nnc3s2)c(C)n1-c1ccc(F)cc1	n	n	40	x	n	n	n
COc1ccc(N(C)C(=O)Cc2c(C(=O)O)n(C)c3ccccc23)c(OC)c1	n	n	n	n	n	x	x
Cc1cc(/C=C2\SC(=S)NC2=O)c(C)n1-c1ccc(O)cc1	n	n	45	n	n	n	n
CN(C)S(=O)(=O)c1cccc(NC(=S)N/N=C/c2cc(Br)ccc2O)c1	n	n	46.2	n	n	53.1	n
COc1ccccc1CNC(=O)C1CCN(S(=O)(=O)c2ccc3nc4c(c(C(=O)O)c3c2)CCCC4)CC1	n	n	n	n	n	x	x
CCCOC(=O)/C(=C\C=C\c1ccco1)NC(=O)c1ccccc1	n	n	40.3	n	n	n	n
Cc1cccc(N/N=C/c2ccc(O)c(O)c2O)c1	n	n	38	n	n	n	n
N#CC1=C(N)NC(SCc2ccccc2)=C(C#N)C12CCCCC2	n	n	n	n	n	x	x
O=C(CN1c2ccccc2Sc2ccccc21)NNC(=O)Nc1cccc(Cl)c1	n	n	n	n	n	x	x

Compound activity from PubChem BioAssay.
